# Experimental data: ChEMBL document CHEMBL1129527, “Synthesis, chromatographic resolution, and anti-human immunodeficiency virus activity of (+/-)-calanolide A and its enantiomers” (J Med Chem, 1996); call rule not given here
# pEC50, pIC50: −log10 of the molar value.
# How the values were obtained:
# [1] = Therapeutic index is the ratio between IC50/EC50 of HIV-I G910-6 strain in MT2 cell line; format: cell-based; conditions: human, MT2 cells infected with HIV-1 G910-6 strain; read-out: TI
# Outline: (§1)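 MT-2 cells in RPMI 1640 with 10% heat-inactivated FCS and 25 mM HEPES, infected at MOI ~0.03 TCID50/cell for 4 h at 37 °C, then washed. Seeded at 10^4 cells/mL. Compounds were diluted from DMSO to a top concentration of 100 µg/mL (≤0.25% DMSO), in triplicate with infected cells and duplicate with uninfected cells. MTT viability was read at day 7. EC50 protects against virus-induced killing; IC50 is cytotoxicity.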
# [2] = Therapeutic index is the ratio between IC50/EC50 of HIV-I IIIB strain in MT2 cell line; format: cell-based; conditions: human, MT2 cells infected with HIV-1 IIIB strain; read-out: TI; outline: as §1
# MT2 [3] = assay: Anti-HIV activity against HIV-I IIIB strain in MT2 cell line; format: functional, cell-based; conditions: Homo sapiens; outline: as §1
# MT2 [4] = assay: (§2) Anti-HIV activity against HIV-I H112-2 strain in MT2 cell line; format: functional, cell-based; conditions: Homo sapiens; outline: as §1
# MT2 [5] = assay: Anti-HIV activity against HIV-I A17 strain in MT2 cell line; format: functional, cell-based; conditions: Homo sapiens; outline: as §1
# [6] = Therapeutic index is the ratio between IC50/EC50 of HIV-I RFII strain in CEM cell line; format: cell-based, CCRF-CEM; conditions: human, CEM cells infected with HIV-1 RFII strain; read-out: TI
# Outline: (§3)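 CEM-SS cells in RPMI 1640 with 10% heat-inactivated FCS, infected at ~0.12 TCID50/cell for 4 h at 37 °C, washed, and seeded at 10^4 cells/mL. Drug dilutions from DMSO went up to 100 µg/mL, in triplicate on infected wells and duplicate on uninfected wells. MTT viability was measured after 6 days.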
# MT2 [7] = assay: (§4) Anti-HIV activity against HIV-I G910-6 strain in MT2 cell line; format: functional, cell-based; conditions: Homo sapiens; outline: as §1
# [8] = Therapeutic index is the ratio between IC50/EC50 of HIV-I H112-2 strain in MT2 cell line; format: cell-based; conditions: human, MT2 cells infected with HIV-1 H112-2 strain; read-out: TI; outline: as §1
# [9] = Therapeutic index is the ratio between IC50/EC50 of HIV-I A17 strain in MT2 cell line; format: cell-based; conditions: human, MT2 cells infected with HIV-1 A17 strain; read-out: TI; outline: as §1
# CCRF-CEM = assay: Anti-HIV activity against HIV-I RFII strain in CEM cell line; format: functional, cell-based; conditions: Homo sapiens; outline: as §3
# MT2 [10] = assay: as §4; format: functional; conditions: Homo sapiens; outline: as §1
# Nucleic Acid [11] = assay: Inhibitory activity against DNA polymerase alpha; IA=inactive; format: nucleic-acid assay
# Outline: (§5)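 Polymerase α or β (0.5 unit) in Tris·HCl with 5 mM KCl, 10 mM MgCl2, 1.5 mM DTT, BSA, and 12% glycerol. Template was 41 µM activated calf thymus DNA, with 80 µM each dATP, dCTP, dGTP and ATP, plus [3H]TTP. Compound was added in DMSO, duplicate wells, 37 °C. Incorporation was counted by scintillation. IC50 came from 10-point half-log dose–response curves.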
# MT2 [12] = assay: as §2; format: functional; conditions: Homo sapiens; outline: as §1
# [13] = test system: Avian myeloblastosis virus; assay: Percent inhibition against Avian Myeloblastosis Virus Reverse Transcriptase (AMV RT) at dose 200 ug/mL; format: functional
# [14] = molecular target: DNA-directed RNA polymerase subunit beta (Escherichia coli K-12, UniProt P0A8V2); assay: Inhibitory activity against RNA polymerase; IA=inactive
# Outline: (§6)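 RNA polymerase (0.5 unit) in Tris·HCl with 150 mM KCl, 10 mM MgCl2, 0.1 mM DTT, and BSA. Template was 41 µM native calf thymus DNA, with 80 µM each ATP, CTP and GTP, plus [3H]UTP. Compounds in DMSO were prescreened at 200 µg/mL. […] Percent inhibition = (1 − test/DMSO control) × 100.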
# Nucleic Acid [15] = assay: Inhibitory activity against DNA polymerase beta; format: nucleic-acid assay; outline: as §5
# [16] = molecular target: DNA-directed RNA polymerase subunit beta (Escherichia coli K-12) (UniProt P0A8V2); assay: Percent inhibition against RNA polymerase at dose 200 ug/mL; outline: as §6
# [17] = test system: Avian myeloblastosis virus; assay: Inhibitory activity against Avian Myeloblastosis Virus Reverse Transcriptase (AMV RT); IA=inactive; format: functional
# [18] = test system: Avian myeloblastosis virus; assay: Inhibitory activity against Avian Myeloblastosis Virus Reverse Transcriptase (AMV RT); inactive; format: functional
# Sequence of DNA-directed RNA polymerase subunit beta (P0A8V2 whole entry): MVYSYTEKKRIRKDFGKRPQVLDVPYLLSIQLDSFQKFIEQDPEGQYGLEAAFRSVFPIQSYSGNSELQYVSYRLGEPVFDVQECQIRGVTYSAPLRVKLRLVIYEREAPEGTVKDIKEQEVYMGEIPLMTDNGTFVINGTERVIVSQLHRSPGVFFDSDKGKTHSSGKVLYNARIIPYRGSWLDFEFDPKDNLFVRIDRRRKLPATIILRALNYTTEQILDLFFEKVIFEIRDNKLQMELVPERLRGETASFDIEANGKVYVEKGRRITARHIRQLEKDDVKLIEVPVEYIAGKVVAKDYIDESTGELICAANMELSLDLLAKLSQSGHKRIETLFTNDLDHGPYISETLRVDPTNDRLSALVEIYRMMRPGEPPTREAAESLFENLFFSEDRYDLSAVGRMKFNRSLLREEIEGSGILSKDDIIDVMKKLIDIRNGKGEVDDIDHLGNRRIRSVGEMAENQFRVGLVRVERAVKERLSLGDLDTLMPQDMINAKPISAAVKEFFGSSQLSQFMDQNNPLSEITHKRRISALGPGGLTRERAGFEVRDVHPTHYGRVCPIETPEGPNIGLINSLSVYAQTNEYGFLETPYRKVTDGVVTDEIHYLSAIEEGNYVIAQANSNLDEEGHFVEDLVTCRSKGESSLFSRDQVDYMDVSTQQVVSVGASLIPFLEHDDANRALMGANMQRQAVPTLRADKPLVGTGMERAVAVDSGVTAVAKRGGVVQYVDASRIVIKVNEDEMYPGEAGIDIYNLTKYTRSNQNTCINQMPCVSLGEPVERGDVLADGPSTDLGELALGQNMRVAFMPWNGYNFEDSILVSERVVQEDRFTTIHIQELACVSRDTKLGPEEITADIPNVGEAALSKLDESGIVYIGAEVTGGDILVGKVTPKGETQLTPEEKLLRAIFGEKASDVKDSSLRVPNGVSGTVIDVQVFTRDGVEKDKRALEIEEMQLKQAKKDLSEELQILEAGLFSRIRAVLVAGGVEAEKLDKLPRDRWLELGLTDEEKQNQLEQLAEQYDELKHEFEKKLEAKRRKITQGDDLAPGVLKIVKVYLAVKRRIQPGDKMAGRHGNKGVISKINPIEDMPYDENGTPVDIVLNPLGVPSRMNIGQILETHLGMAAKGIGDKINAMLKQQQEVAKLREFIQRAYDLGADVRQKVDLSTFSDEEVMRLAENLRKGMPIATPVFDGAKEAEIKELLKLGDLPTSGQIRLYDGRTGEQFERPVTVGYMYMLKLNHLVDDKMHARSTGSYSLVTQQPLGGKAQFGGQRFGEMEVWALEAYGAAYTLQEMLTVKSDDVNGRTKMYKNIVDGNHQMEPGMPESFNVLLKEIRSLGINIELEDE
# Sequence of DNA-directed RNA polymerase subunit beta (Escherichia coli K-12) (P0A8V2 whole entry, looked up): as the sequence (P0A8V2 whole entry) above
Compound,pEC50 (MT2 [3]),pEC50 (MT2 [4]),pEC50 (MT2 [5]),pEC50 (MT2 [7]),pEC50 (CCRF-CEM),IC50 (Nucleic Acid [11]),IC50 [14],pIC50 (Nucleic Acid [15]),inhibition [16] [%],IC50 [17],IC50 [18],selectivity ratio [1],selectivity ratio [2],selectivity ratio [6],selectivity ratio [8],selectivity ratio [9],IC25 (MT2 [10]) [nM],IC25 (MT2 [12]) [nM],inhibition at 200 µg/mL [13] [%]
CCCc1cc(=O)oc2c3c(c4c(c12)OC(C)(C)C=C4)O[C@@H](C)[C@H](C)[C@@H]3O [COSTATOLIDE],–,–,–,–,–,Not Active,Not Active,3.67,12.1,Not Active,–,–,–,–,–,–,3970,4050,16.8
CCCc1cc(=O)oc2c3c(c4c(c12)OC(C)(C)C=C4)O[C@H](C)[C@@H](C)[C@@H]3O [CALANOLIDE A],7.28,6.97,6.37,7.57,6.57,Not Active,Not Active,3.69,16,–,Not Active,–,–,–,–,–,–,–,20.6
CCCc1cc(=O)oc2c3c(c4c(c12)OC(C)(C)C=C4)O[C@@H](C)C(C)[C@@H]3O (mixture of isomers),6.97,6.87,6.53,6.97,6.31,Not Active,Not Active,3.55,27.8,Not Active,–,–,–,–,–,–,–,–,13.3

# Further lines, with some results ahead:
pEC50 (MT2 [3]),pEC50 (MT2 [4]),pEC50 (MT2 [5]),pEC50 (MT2 [7]),pEC50 (CCRF-CEM),IC50 (Nucleic Acid [11]),IC50 [14],pIC50 (Nucleic Acid [15]),inhibition [16] [%],IC50 [17],IC50 [18],Compound,selectivity ratio [1],selectivity ratio [2],selectivity ratio [6],selectivity ratio [8],selectivity ratio [9],IC25 (MT2 [10]) [nM],IC25 (MT2 [12]) [nM],inhibition at 200 µg/mL [13] [%]
6.05,5.81,6.48,6.00,6.72,–,–,–,–,–,–,Nc1ccn([C@H]2CC[C@@H](CO)O2)c(=O)n1 [ZALCITABINE],213,93,250,166,408,–,–,–
7.54,7.43,7.85,–,7.64,–,–,–,–,–,–,Cc1cn([C@H]2C[C@H](N=[N+]=[N-])[C@@H](CO)O2)c(=O)[nH]c1=O [ZIDOVUDINE],–,1780,13100,3240,5960,–,–,–
